Type in all cases: ADME, organism-based
Data set [1] can be described thus: Cmax in MRP2-deficient Wistar rat at 5 mg/kg, po by LC-MS/MS analysis. Also on record: dose 5 mg/kg, route oral. The note with it: in vivo.
Data set [2] is described as follows: Tmax in MDR1A knockout Sprague-Dawley rat at 20 mg/kg, po by LC-MS/MS analysis. Also on record: dose 20 mg/kg, route oral. The note with it: in vivo. The method in brief:
(§1)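 Male Sprague-Dawley rats (knockout or wild type, matched for age and weight) with femoral artery and vein cannulas, recovered ≥2 days. In an i.v./oral crossover with a 3-day washout, sulfasalazine was given by oral gavage at 20 mg/kg in 0.5% carboxymethyl cellulose/PBS pH 7.4. Arterial plasma was sampled 0–24 h and analysed by LC-MS/MS (1–5000 ng/ml). Noncompartmental analysis; n = 4 to 8.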

The nature of data set [3]: AUC (infinity) in wild-type Wistar rat at 5 mg/kg, iv by LC-MS/MS analysis. The note with it: plasma. Further details: time infinity, dose 5 mg/kg, route intravenous. In outline:
(§2)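 Male Wistar wild-type or Mrp2-deficient TR⁻ rats with femoral artery and vein cannulas. Sulfasalazine was given as a 5 mg/kg i.v. bolus and as a 20 mg/kg oral dose. Arterial plasma was sampled to 24 h and analysed for parent and sulfapyridine by LC-MS/MS. Noncompartmental parameters; n = 3, mean ± S.D.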

A short description of data set [4]: Tmax in wild-type Sprague-Dawley rat at 20 mg/kg, po by LC-MS/MS analysis. Also on record: dose 20 mg/kg, route oral. The note with it: in vivo. The method in brief:
as §1

Data set [5] can be described thus: Clearance in MRP2 knockout Sprague-Dawley rat at 5 mg/kg, iv by LC-MS/MS analysis. Also on record: dose 5 mg/kg, route intravenous. To be noted: in vivo. The method in brief:
(§3)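 Male Sprague-Dawley knockout or age/weight-matched wild-type rats with femoral artery and vein cannulas. Crossover design: day 0 i.v. bolus 5 mg/kg sulfasalazine in water at pH 9–10, then day 3 gavage 20 mg/kg in 0.5% carboxymethyl cellulose/PBS pH 7.4. Arterial plasma was sampled to 24 h. Sulfasalazine and sulfapyridine were measured by LC-MS/MS (1–5000 ng/ml). Parameters are noncompartmental; n = 4–8, mean ± S.D.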

Data set [6] is described as follows: AUC (infinity) in BCRP knockout Sprague-Dawley rat at 5 mg/kg, iv by LC-MS/MS analysis. To be noted: plasma. Further details: time infinity, dose 5 mg/kg, route intravenous. The method in brief:
as §3

Data set [7] is described as follows: Clearance in wild-type Wistar rat at 5 mg/kg, iv by LC-MS/MS analysis. To be noted: in vivo. Further details: dose 5 mg/kg, route intravenous. The method in brief: as §2
The nature of data set [8]: Tmax in BCRP knockout Sprague-Dawley rat at 20 mg/kg, po by LC-MS/MS analysis. Further details: dose 20 mg/kg, route oral. To be noted: in vivo. The method in brief: as §1
Data set [9] in a line: AUC (infinity) in wild-type Wistar rat at 5 mg/kg, po by LC-MS/MS analysis. Also on record: time infinity, dose 5 mg/kg, route oral. The note with it: plasma.
Data set [10] in a line: Half life in MRP2-deficient Wistar rat at 5 mg/kg, po by LC-MS/MS analysis. To be noted: in vivo. Also on record: dose 5 mg/kg, route oral. The method in brief:
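Male Wistar wild-type rats and Mrp2-deficient TR⁻ rats with femoral artery and vein cannulas. Sulfasalazine given as an iv bolus (5 mg/kg, water at pH 9–10) and by oral gavage, each followed by arterial plasma sampling over 24 h. Sulfasalazine and sulfapyridine measured by LC-MS/MS; noncompartmental parameters; mean ± S.D., n = 3.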

Data set [11] can be described thus: Half life in MDR1A knockout Sprague-Dawley rat at 20 mg/kg, po by LC-MS/MS analysis. Also on record: dose 20 mg/kg, route oral. The note with it: in vivo. In outline: (§4)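 Male Sprague-Dawley knockout rats or wild-type rats matched for age and weight, with femoral artery and vein cannulas. Crossover design: sulfasalazine 5 mg/kg iv bolus (water, pH 9–10) on day 0, then 20 mg/kg oral gavage (0.5% carboxymethyl cellulose in PBS, pH 7.4) on day 3. Arterial plasma collected 0–24 h. Sulfasalazine and sulfapyridine measured by LC-MS/MS; noncompartmental parameters; mean ± S.D., n = 4 to 8.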

Data set [12] can be described thus: Half life in MRP2 knockout Sprague-Dawley rat at 5 mg/kg, iv by LC-MS/MS analysis. Also on record: dose 5 mg/kg, route intravenous. The note with it: in vivo. The method in brief:
as §4

The nature of data set [13]: AUC (infinity) in MRP2-deficient Wistar rat at 5 mg/kg, iv by LC-MS/MS analysis. To be noted: plasma. Also on record: dose 5 mg/kg, route intravenous, time infinity. In outline:
as §2

Data set [14] in a line: Volume of distribution at steady state in MRP2 knockout Sprague-Dawley rat at 5 mg/kg, iv by LC-MS/MS analysis. Further details: dose 5 mg/kg, route intravenous. The note with it: in vivo, read-out: Vdss. The method in brief: as §4
Data set [15] in a line: AUC (infinity) in MDR1A knockout Sprague-Dawley rat at 20 mg/kg, po by LC-MS/MS analysis. Also on record: time infinity, dose 20 mg/kg, route oral. The note with it: plasma. In outline:
as §3

Data set [16] in a line: AUC (infinity) in BCRP knockout Sprague-Dawley rat at 20 mg/kg, po by LC-MS/MS analysis. Further details: time infinity, dose 20 mg/kg, route oral. To be noted: plasma. The method in brief: as §3
Data set [17] is described as follows: Cmax in wild-type Sprague-Dawley rat at 20 mg/kg, po by LC-MS/MS analysis. Further details: dose 20 mg/kg, route oral. The note with it: in vivo. The method in brief:
as §3

Data set [18] in a line: Oral bioavailability in BCRP knockout […]. The note with it: in vivo.

As a reminder, the Cmax is the maximum level reached in the sampled fluid or tissue. As a reminder, the Tmax is the time at which the peak concentration occurs. By AUC(0-inf) is commonly meant the area under the concentration-time curve extrapolated to infinity. A low value points to low exposure. The term clearance denotes the volume of plasma or blood freed of the substance per unit of time. Lower therefore signals inefficient removal. Broadly, the half-life is how long it takes for the measured level to halve. One may read the bioavailability as the share of a dose that reaches the circulation, judged against a reference dose that is usually intravenous. High values mean much systemic uptake, low ones little systemic uptake. Regarding `O=C(O)c1cc(/N=N/c2ccc(S(=O)(=O)Nc3ccccn3)cc2)ccc1O` [SULFASALAZINE], the Cmax was 144 ng/mL in [1] and 185 ng/mL in data set [17]. The Tmax in data set [2] stood at 0.3 h; in [4] it was 0.25 h; in data set [8] it was 0.6 h. Also, the AUC(0-inf) was 12300 ng·h/mL in data set [3]; 10700 ng·h/mL in data set [6]; 1810 ng·h/mL in [9]; 7730 ng·h/mL in data set [13]; 711 ng·h/mL in data set [15]; 13100 ng·h/mL in [16]. Also, the results for the clearance in data set [5] and in [7] were 22 mL/min/kg and 6.8 mL/min/kg, respectively. For the same compound, the half-life is 2.3 h in data set [10], 2.3 h in [11] and 4.3 h in data set [12]. Also, the Vd in data set [14] turned out to be 1.3 L/kg. The same compound displayed a bioavailability in data set [18] of 37%.

(Values after ChEMBL document CHEMBL3526049 (Drug Metab Dispos, 2012).)
